# Columns and labels:
# Format in all cases: functional
# MDA-MB-435 = assay: Growth inhibition of human MDA-MB-435 cells after 48 hrs by sulforhodamine B assay; settings: MDA-MB-435, 48 h
# Method in brief: (§1)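 NCI 60-line panel, five concentrations (0.01–100 µM) from DMSO stock diluted in medium with gentamicin. Cells were plated 24 h before dosing, with time-zero plates fixed at drug addition, then exposed 48 h at 37 °C, 5% CO₂. Adherent cells were fixed with cold TCA (10% final) and suspension cells with 16% TCA. Staining used 0.4% SRB, solubilised in 10 mM Tris and read at 515 nm. GI₅₀ was taken from log concentration–% growth curves.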
# OVCAR-4 = assay: Growth inhibition of human OVCAR4 cells after 48 hrs by sulforhodamine B assay; settings: OVCAR-4, 48 h; method in brief: as §1
# SK-MEL-5 = assay: Growth inhibition of human SK-MEL-5 cells after 48 hrs by sulforhodamine B assay; settings: SK-MEL-5, 48 h
# Method in brief: (§2)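 Adherent lines plated and held 24 h at 37 °C, 5% CO2, 100% humidity; time-zero plates TCA-fixed at drug addition. Drugs from DMSO stocks were made into five concentrations by 10-fold or half-log serial dilution and applied for 48 h continuous exposure. Cells were fixed with cold TCA (10% final) for 60 min at 4 °C, then stained with 0.4% SRB in 1% acetic acid for 10 min. Dye was solubilized in 10 mM Tris base and read at 515 nm. GI50 was taken from log concentration–growth curves.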
# CCRF-CEM = assay: Growth inhibition of human CCRF-CEM cells after 48 hrs by sulforhodamine B assay; method in brief: as §1
# LOX IMVI = assay: Growth inhibition of human LOXIMVI cells after 48 hrs by sulforhodamine B assay; method in brief: as §1
# M14 = assay: Growth inhibition of human M14 cells after 48 hrs by sulforhodamine B assay; settings: M14, 48 h; method in brief: as §1
# RXF 393 = assay: Growth inhibition of human […] cells after 48 hrs by sulforhodamine B assay; settings: RXF 393, 48 h; method in brief: as §1
# COLO 205 = assay: Growth inhibition of human COLO205 cells after 48 hrs by sulforhodamine B assay; settings: COLO 205, 48 h; method in brief: as §1
# [1] = Cytotoxicity against human prostate cancer cells after 48 hrs by sulforhodamine B assay; settings: Cancer cell lines
# Method in brief: (§3)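 NCI five-dose screen: about 60 human tumour lines grouped into nine subpanels were plated and incubated 24 h before dosing. Compounds went in as DMSO stock and were diluted in medium to five final concentrations (0.01–100 µM). Exposure was 48 h continuous at 37 °C, 5% CO₂, followed by TCA fixation and SRB staining read at 515 nm. Per-line GI₅₀, TGI and LC₅₀ came from log concentration–% growth curves, averaged per subpanel as MG-MID.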
# SK-OV-3 = assay: Growth inhibition of human SKOV3 cells after 48 hrs by sulforhodamine B assay; settings: SK-OV-3, 48 h; method in brief: as §2
# [2] = Cytotoxicity against human colon cancer cells after 48 hrs by sulforhodamine B assay; settings: Cancer cell lines; method in brief: as §3
# ACHN = assay: Growth inhibition of human ACHN cells after 48 hrs by sulforhodamine B assay; method in brief: as §1
# [3] = Cytotoxicity against human ovarian cancer cells after 48 hrs by sulforhodamine B assay; settings: Cancer cell lines; method in brief: as §3
# MCF7 = assay: Growth inhibition of human MCF7 cells after 48 hrs by sulforhodamine B assay; settings: MCF7, 48 h; method in brief: as §1
# T47D = assay: Growth inhibition of human T47D cells after 48 hrs by sulforhodamine B assay; method in brief: as §2
# CAKI-1 = assay: Growth inhibition of human Caki1 cells after 48 hrs by sulforhodamine B assay; settings: CAKI-1, 48 h; method in brief: as §1
# SK-MEL-28 = assay: Growth inhibition of human SK-MEL-28 cells after 48 hrs by sulforhodamine B assay; settings: SK-MEL-28, 48 h; method in brief: as §2
# 786-0 = assay: Growth inhibition of human 786-0 cells after 48 hrs by sulforhodamine B assay; settings: 786-0, 48 h; method in brief: as §1
# [4] = Cytotoxicity against human renal cancer cells after 48 hrs by sulforhodamine B assay; settings: Cancer cell lines; method in brief: as §3
# BT-549 = assay: Growth inhibition of human BT549 cells after 48 hrs by sulforhodamine B assay; settings: BT-549, 48 h; method in brief: as §1
# SF-295 = assay: Growth inhibition of human SF295 cells after 48 hrs by sulforhodamine B assay; settings: SF-295, 48 h; method in brief: as §1
# [5] = Cytotoxicity against human lung cancer cells after 48 hrs by sulforhodamine B assay; settings: Cancer cell lines; method in brief: as §3
# [6] = Cytotoxicity against human breast cancer cells after 48 hrs by sulforhodamine B assay; settings: Cancer cell lines; method in brief: as §3
# SNB-75 = assay: Growth inhibition of human SNB75 cells after 48 hrs by sulforhodamine B assay; settings: SNB-75, 48 h; method in brief: as §2
# HOP-92 = assay: Growth inhibition of human HOP92 cells after 48 hrs by sulforhodamine B assay; settings: HOP-92, 48 h; method in brief: as §1
# NCI/ADR-RES = assay: Growth inhibition of human NCI/ADR-RES cells after 48 hrs by sulforhodamine B assay; method in brief: as §1
# NCI-H522 = assay: Growth inhibition of human NCI-H522 cells after 48 hrs by sulforhodamine B assay; settings: NCI-H522, 48 h; method in brief: as §1
# NCI-H226 = assay: Growth inhibition of human NCI-H226 cells after 48 hrs by sulforhodamine B assay; settings: NCI-H226, 48 h; method in brief: as §1
# K562 = assay: Growth inhibition of human K562 cells after 48 hrs by sulforhodamine B assay; settings: K562, 48 h; method in brief: as §1
# [7] = Cytotoxicity against human CNS cancer cells after 48 hrs by sulforhodamine B assay; settings: Cancer cell lines; method in brief: as §3
# SF-268 = assay: Growth inhibition of human SF268 cells after 48 hrs by sulforhodamine B assay; settings: SF-268, 48 h; method in brief: as §1
# IGROV-1 = assay: Growth inhibition of human IGROV1 cells after 48 hrs by sulforhodamine B assay; settings: IGROV-1, 48 h; method in brief: as §1
# SF-539 = assay: Growth inhibition of human SF539 cells after 48 hrs by sulforhodamine B assay; settings: SF-539, 48 h; method in brief: as §2
# NCI-H460 = assay: Growth inhibition of human NCI-H460 cells after 48 hrs by sulforhodamine B assay; settings: NCI-H460, 48 h; method in brief: as §1
# SNB-19 = assay: Growth inhibition of human SNB19 cells after 48 hrs by sulforhodamine B assay; settings: SNB-19, 48 h; method in brief: as §2
# SW-620 = assay: Growth inhibition of human SW620 cells after 48 hrs by sulforhodamine B assay; settings: SW-620, 48 h; method in brief: as §2
# KM12 = assay: Growth inhibition of human KM12 cells after 48 hrs by sulforhodamine B assay; settings: KM12, 48 h; method in brief: as §1
# [8] = Cytotoxicity against human leukemia cells after 48 hrs by sulforhodamine B assay; settings: Leukemia cell; method in brief: as §3
# HT-29 = assay: Growth inhibition of human HT-29 cells after 48 hrs by sulforhodamine B assay; settings: HT-29, 48 h; method in brief: as §1
# DU-145 = assay: Growth inhibition of human DU145 cells after 48 hrs by sulforhodamine B assay; settings: DU-145, 48 h; method in brief: as §1
# HCC 2998 = assay: Growth inhibition of human HCC2998 cells after 48 hrs by sulforhodamine B assay; settings: HCC 2998, 48 h; method in brief: as §1
structure (smiles),measurement,setting,value
O=C(c1nn(-c2ccc(Cl)cc2)cc1O)n1nc(-c2ccco2)cc1C(F)(F)F,GI50,MDA-MB-435,1970 nM
same,GI50,OVCAR-4,2430 nM
same,GI50,SK-MEL-5,2490 nM
same,GI50,CCRF-CEM,690 nM
same,GI50,LOX IMVI,2370 nM
same,GI50,M14,4.28 µM
same,GI50,RXF 393,30 nM
same,GI50,COLO 205,2970 nM
same,GI50,[1],18.4 µM
same,GI50,SK-OV-3,3.55 µM
same,GI50,[2],4.59 µM
same,TGI,[2],88.5 µM
same,GI50,ACHN,2530 nM
same,GI50,[3],2180 nM
same,TGI,[3],94.5 µM
same,GI50,MCF7,3.51 µM
same,GI50,T47D,4.16 µM
same,GI50,CAKI-1,2430 nM
same,GI50,SK-MEL-28,9.22 µM
same,GI50,786-0,6.6 µM
same,GI50,[4],3.85 µM
same,TGI,[4],75.6 µM
same,GI50,BT-549,1140 nM
same,GI50,SF-295,480 nM
same,GI50,[5],3.19 µM
same,TGI,[5],78.9 µM
same,GI50,[6],3.07 µM
same,TGI,[6],77 µM
same,GI50,SNB-75,820 nM
same,GI50,HOP-92,4.9 µM
same,GI50,NCI/ADR-RES,1600 nM
same,GI50,NCI-H522,2670 nM
same,GI50,NCI-H226,2710 nM
same,GI50,K562,1720 nM
same,GI50,[7],2990 nM
same,TGI,[7],90.5 µM
same,GI50,SF-268,3.63 µM
same,GI50,IGROV-1,920 nM
same,GI50,SF-539,2810 nM
same,GI50,NCI-H460,780 nM
same,GI50,SNB-19,4.37 µM
same,GI50,SW-620,4.75 µM
same,GI50,KM12,5.88 µM
same,GI50,[8],1760 nM
same,TGI,[8],80.7 µM
same,GI50,HT-29,4.56 µM
same,GI50,DU-145,10.5 µM
same,GI50,HCC 2998,10.5 µM

# Source: ChEMBL document CHEMBL1156332, “Polysubstituted pyrazoles, part 6. Synthesis of some 1-(4-chlorophenyl)-4-hydroxy-1H-pyrazol-3-carbonyl derivatives linked to nitrogenous heterocyclic ring systems as potential antitumor agents” (2010)
